{"data": "Experimental data gathered from unrelated publications", "target": "Serine/threonine-protein kinase PAK 1 (PAK1, Homo sapiens, UniProt Q13153)"}
{"Compound": "O=C(CSc1nc2nccnc2c(=O)n1CCc1ccccc1)Nc1nccs1", "assay": "enzyme activity, inhibitor", "conditions": "10 µM", "endpoint": "inhibition", "result": "19%"}
{"Compound": "COc1cc2ncnc(Nc3ccc(Oc4ccccc4)cc3C)c2cc1OC", "assay": "enzyme activity, inhibitor", "conditions": "1 µM", "endpoint": "inhibition", "result": "4%"}
{"Compound": "CN(C)C1CCN(CC#Cc2nn(C3CCCC3)c3nc(NCc4ccccc4)ncc23)C1 (stereo not shown)", "assay": "enzyme activity, inhibitor, FRET", "conditions": "1 µM", "endpoint": "inhibition", "result": "4%"}
{"Compound": "Cc1sc(C(=O)NC2COC2)cc1-n1cc(NC(=O)Nc2c(F)cccc2Cl)cn1", "assay": "enzyme activity, inhibitor", "conditions": "10 µM", "endpoint": "remaining activity", "result": "104%"}
{"Compound": "COc1cc2ncnc(Nc3ccc(F)c(Cl)c3)c2cc1OCCCN1CCOCC1", "assay": "cell-free assay", "conditions": "0.5 µM", "endpoint": "remaining signal", "result": "104%"}
{"Compound": "Cc1c(C(=O)O)cc(-c2ccc(C3CCNCC3)cc2)c2ccc(-c3ccc(C(F)(F)F)cc3)cc12", "assay": "cell-free assay, competition with immobilised ligand", "conditions": "1 µM", "endpoint": "remaining binding", "result": "100%"}
{"Compound": "CC(C)(C)c1nc(-c2cccc(NS(=O)(=O)c3c(F)cccc3F)c2F)c(-c2ccnc(N)n2)s1", "assay": "enzyme activity, inhibitor, radiometric", "conditions": "1 µM", "endpoint": "remaining activity", "result": "91%"}
{"Compound": "Cc1ccc(C(=O)Nc2ccc(CN3CCN(C)CC3)c(C(F)(F)F)c2)cc1C#Cc1cnc2cccnn12", "assay": "enzyme activity, inhibitor", "conditions": "23.5 nM", "endpoint": "remaining activity", "result": "100%"}
{"Compound": "O=C1CCc2cc(Nc3cc(OC4CCOCC4)c([N+](=O)[O-])cc3Cl)ccc2N1", "assay": "cell-free assay, competition with immobilised ligand", "conditions": "1 µM", "endpoint": "remaining binding", "result": "88%"}
{"Compound": "O=C1Nc2ccc(Cl)cc2C1=Cc1cc(Cl)c(O)c(Cl)c1", "assay": "cell-free assay", "conditions": "0.5 µM", "endpoint": "remaining signal", "result": "97.2%"}
{"Compound": "CC(=O)C1=C(C)N(c2cccc(C(F)(F)F)c2)C(=O)N[C@@H]1c1ccc(C#N)nc1", "assay": "cell-free assay, competition with immobilised ligand", "conditions": "1 µM", "endpoint": "remaining binding", "result": "91.2%"}
{"Compound": "O=C1NC(=O)c2cc(Nc3ccc(F)cc3)c(Nc3ccc(F)cc3)cc21", "assay": "cell-free assay", "conditions": "0.5 µM", "endpoint": "remaining signal", "result": "95.5%"}
{"Compound": "O=C(Nc1cnn(-c2csc(C(=O)NC3COC3)c2)c1)Nc1c(F)cccc1Cl", "assay": "enzyme activity, inhibitor", "conditions": "5 µM", "endpoint": "remaining activity", "result": "81.2%"}
{"Compound": "Nc1cnc(N2CCc3cc(S(=O)(=O)Nc4c(F)cc(Cl)cc4F)cc(N4CCCC4=O)c32)nc1", "assay": "cell-free assay, competition with immobilised ligand", "conditions": "1 µM", "endpoint": "remaining binding", "result": "89%"}
{"Compound": "Cc1ccc(C(=O)NCc2ccsc2)cc1C#Cc1cn(C(C)C)c2ncnc(N)c12", "assay": "enzyme activity, inhibitor", "conditions": "1 µM", "endpoint": "activity vs control", "result": "82%"}
{"Compound": "COc1ccc2c(c1)O[C@@H](c1ccc(OC)c(OC)c1)C[C@H]2NC(=O)C1(c2ccc3c(c2)OC(F)(F)O3)CC1", "assay": "cell-free assay, competition with immobilised ligand", "conditions": "1 µM", "endpoint": "remaining binding", "result": "89%"}
{"Compound": "Cc1ccc(NC(=O)c2ccc(C)c(C(F)(F)F)c2)cc1C#Cc1nn(C2CCC(O)CC2)c2ncnc(N)c12 (stereo not shown)", "assay": "cell-free assay", "conditions": "10 µM", "endpoint": "remaining signal", "result": "87%"}
{"Compound": "CCOC(=O)c1cc2cc(-c3cc(C(=O)NCc4ccc(C(=O)O)cc4)nn3C)ccc2[nH]1", "assay": "cell-free assay, competition with immobilised ligand", "conditions": "0.1 µM", "endpoint": "remaining binding", "result": "92%"}
{"Compound": "CC/C(=N\\NC(=O)NCc1cccc(O)c1)c1ccc(O)c(C)c1O", "assay": "enzyme activity, inhibitor", "conditions": "0.1 µM", "endpoint": "inhibition", "result": "-6.4%"}
